STAT1 inh: STAT1 signaling inhibition | NIH 3T3 STAT1-luciferase reporter, IFN-gamma, luminescence | inhibition, % at 5.5 µM | 200,000 tested, 0.35% active;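 active = inhibition above a set limit, the mean inhibition across all tested compounds plus 3 SD, cut at about 34% in these data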
STAT1 activator: activators of IFN-gamma induced STAT1 signaling; NIH 3T3 STAT1-luciferase reporter, luminescence; 100% = IFN-gamma alone, no compound; activation (% of control), % at 5.5 µM; 200,000 tested, 2.6% active;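 active = activation above the screen-wide mean activation plus 3 SD, cut at about 130% in these data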
APP 5'UTR act: activates APP 5'UTR luciferase reporter; SH-SY5Y APP 5'UTR luciferase reporter, luminescence; zero percent = DMSO vehicle wells; 190,000 tested, 1% active; activation, % at 2 µM; AID 1276;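 active = activation above a set limit, based on mean plus 3 SD of controls, cut at about 140% in these data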
STAT3 inh: reduces IL-6 driven STAT3 reporter signal; U3A cells, IL-6 STAT3-luciferase reporter, luminescence; host cell line lacks STAT1; inhibition, % at 5.5 µM; 190,000 tested, 0.89% active; AID 862;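 active = inhibition above the mean inhibition across all screened compounds plus 3 SD, cut at about 44% in these data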
NF-kB neuron act: compounds increasing NF-kB expression in human neuronal cells; AID 1239; NF-kB reporter expression; stronger effect = higher value; fold change at 12.5 µM; 190,000 tested, 1.6% active; in the data active = fold change above about 3.3
STAT3 act: increases IL-6 driven STAT3 reporter signal. 190,000 tested, 0.91% active. U3A cells, IL-6 STAT3-luciferase reporter, luminescence; 100% = signal with IL-6 EC80 alone. activation (% of control), % at 5.6 µM;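 active = activation above the screen-wide mean of compound activation plus 3 SD, cut at about 130% in these data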
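system = STAT3-luciferase reporter U3A cells | reagent = IL-6 stimulus at 33 ng/mL final | timing = 1 h compound pre-exposure, 6 h IL-6 stimulation, 37 °C | measured by = luminescence | evaluation = % activation versus median of IL-6-stimulated wells | control set = IL-6-only wells as 100% reference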
Large screens that a line does not name were inactive. Shown are actives, neighbours in structure and some others; about 5.1% of the full set was active somewhere.

Nc1nc2ccc(C(=O)Nc3ccccc3)cc2s1	STAT1 activator 147.6, STAT3 act 156.1
Cc1cc(OCc2nc(-c3cccs3)no2)cc(C)c1Cl	none
CCCCCNC(=O)C1CCC(Cn2c(=S)[nH]c3ccccc3c2=O)CC1 (stereo not given)	none
O=[N+]([O-])c1cc([N+](=O)[O-])c(N2CCCCCC2)cc1NCCO	none
COc1ccc(Cl)cc1NC(=S)NNC(=O)c1cccs1	none
CCCn1nnc(NC(=O)c2ccccc2Cl)n1	none
Nc1nc(COc2ccc3ccccc3c2)cs1	STAT1 activator 138
O=C(Nc1ccc2c(c1)OCO2)Nc1ccc2c(c1)OCO2	STAT1 activator 141, APP 5'UTR act 136
O=C1S/C(=C/c2ccccc2F)C(=O)N1CCN=C1NS(=O)(=O)c2ccccc21	none
COc1cc(SC)ccc1C(=O)Nc1ccc(C)cc1	STAT1 activator 146.3, APP 5'UTR act 184.2, NF-kB neuron act 6.57
COc1ccc(-n2cc(C(=O)c3ccc4ccccc4c3O)cn2)cc1	none
CN1N=C(C(=O)Nc2ccc3c(c2)CCC3)CCC1=O	STAT1 activator 132.2
c1ccc(-n2cnc3cc(NCc4ccco4)ccc32)cc1	STAT1 activator 147
COC(=O)c1ccc(COC(=O)c2ccc(SC)cc2OC)cc1	STAT1 activator 134.9
Cc1ccc(NC(=O)CCSc2ccccn2)cc1	STAT1 activator 142
COc1ccc(OC)c(NC(=O)Cn2c(CCC(=O)O)ccc2-c2ccccc2)c1	STAT3 act 134
COc1cc(/C=N/N=C(N)N)ccc1OCc1ccccc1Cl	NF-kB neuron act 4.3
Cc1cc(C)nc(Nc2n[nH]c(-c3ccccc3C)n2)n1	STAT1 activator 135
CSc1nnc(C)c(=O)n1COC(=O)c1ccccc1	none
Cc1cccc(N=c2oc3cc(O)ccc3cc2C(N)=O)c1	STAT1 activator 130
O=C(/C=C/c1ccc(F)cc1)N1CCCc2ccccc21	none
CCOc1ccccc1-c1nc(-c2ccncc2)no1	none
Cc1ccc(NP(=O)(c2ccc(N(C)C)cc2NC(=O)c2cccs2)N2CCOCC2)cc1Cl (stereo not given)	none
Cc1nn(C)c(C)c1CNC(=O)Nc1cccc(Cl)c1	NF-kB neuron act 4.6
Cc1ccccc1C(=O)Oc1cccc(Nc2ncnc3ccccc23)c1	STAT3 inh 66.8 (no result: NF-kB neuron act)
COC(=O)c1ccc(/C=C/C(=O)c2ccc(OC)c(OC)c2)cc1	none
CC(C)c1ccc(/C=C/C(=O)N2CCCCCC2)cc1	none
O=C(CCCCCn1c(=O)[nH]c2ccsc2c1=O)NCc1ccc2c(c1)OCO2	none
Cc1cc(-n2c(C)cc(C(=O)CSc3nnc4sc5ccccc5n34)c2C)no1	none
COc1cccc(-c2cc3nc4c(c(N5CCC6(CC5)OCCO6)n3n2)CCC4)c1	none
CCOc1ccc(NC(=O)N[C@@H](CCSC)C(=O)OC)cc1	none
COc1ccc(CNC(=O)C(c2ccncc2)N(C(=O)Cc2cccs2)c2ccccc2)cc1 (stereo not given)	none (no result: APP 5'UTR act)
Clc1ccc(Nc2ncnc3c2cnn3-c2ccccc2)cc1	none
Cc1ccc2c(c1)Cc1nc3ccccc3nc1-2	STAT1 inh 60.8, STAT3 inh 72.2
Cc1nc2cc(NC(=O)Nc3cccc4ccccc34)ccc2n1C	STAT1 activator 145.0
CC(C)(C)n1cnc2cc(NC(=O)c3cccs3)ccc21	STAT1 activator 142, NF-kB neuron act 4
CCCC[n+]1c(-c2ccc(Cl)cc2Cl)csc1Nc1ccccc1	none
CN(C)c1ccc(NC(=O)CCCc2ccccc2)cc1	STAT1 activator 138, APP 5'UTR act 150, NF-kB neuron act 5.4
O=S(=O)(Nc1nc2ccccc2nc1Nc1ccc2c(c1)OCO2)c1ccc(F)cc1	none
CCn1ncc(/C=N\NC(=O)Cc2ccc([N+](=O)[O-])cc2)c1C	none
O=c1[nH]c2ccccc2nc1C(F)(F)C(F)F	STAT1 activator 138
Cc1nc2cc(-c3ccccc3)sc2c(=O)n1N	STAT1 inh 86, STAT3 inh 99
COc1ccccc1CNC(=O)c1ccc(OC(C)C)cc1	none
O=C(/C=C/c1ccc2c(c1)OCO2)c1ccc[nH]1	APP 5'UTR act 188
Cc1cc2ncc(-c3ccc(Cl)cc3)c(N)n2n1	STAT1 activator 129.0
CCOC(=O)CCNC(=O)N1CCCC(CCC(=O)N(C)CCc2ccccn2)C1 (stereo not given)	none
c1ccc(-c2noc(CC3CCCCC3)n2)nc1	STAT1 activator 133
CCNc1nc(-c2ccc(OC(F)F)cc2)c(C)s1	none
O=C(O)/C=C/C(=O)NCCCc1ccccc1	none
CCOC(=O)C1CCN(S(=O)(=O)c2ccc(OC)c(Cl)c2)CC1	none
COC(=O)c1cc(S(=O)(=O)n2nc(C)c(Br)c2C)c(Cl)cc1Cl	none
Cc1cccc(CSc2cn(CC(=O)N3CCOCC3)c3ccccc23)c1	STAT1 activator 129
NC(Cc1ccccc1)C(O)(c1ccccc1)c1ccccc1 (stereo not given)	none
COc1ccc(-c2cc(-c3ccccc3)c(C#N)c(S(C)=O)n2)cc1 (stereo not given)	NF-kB neuron act 3.58 (no result: APP 5'UTR act)
Cc1cc(C(=O)CSc2n[nH]c(-c3ccccc3F)n2)c(C)n1Cc1cccs1	none
C=CCNC(=S)N/N=C(\C)c1ccccn1	STAT1 activator 136
Cn1cc(C(=O)NCc2ccc(F)cc2)cn1	none
Cc1cccc(Nc2ncnc3ccccc23)c1	none
Cc1cccn2cc(-c3c[nH]c4ccccc34)nc12	STAT1 activator 134, STAT3 act 140
C/C(=N\NC(=O)c1c(Br)c(C)nn1C)c1cccc(NC(=O)c2ccccc2F)c1	none
O=S(=O)(Nc1nc2c(s1)CCCC2)c1ccc(Br)cc1	none
COC(=O)c1ccc(CNC(=O)COC(=O)c2ccc(N(C)C)cc2)cc1	none
CCN1C(=O)/C(=C/C=C2/SCCN2C)SC1=S	STAT1 activator 152, STAT3 inh 59, NF-kB neuron act 4.7
Cc1cc(C(=O)N2CCc3ccccc32)c2cc(F)ccc2n1	none
CC1=NN(c2ccc(F)cc2)C(=O)C1C(c1cccc(O)c1)c1c(C)[nH]n(-c2ccc(F)cc2)c1=O (stereo not given)	STAT3 act 153.0
Cc1ccc(C(=O)NC2CCCCC2)cc1	STAT1 activator 139
Cc1ccnc(NC(=O)c2cc3ccccc3oc2=O)c1	STAT1 activator 143.8, APP 5'UTR act 151.8, NF-kB neuron act 5.93
O=C(Nc1ccc2c(c1)OCO2)c1c(F)c(F)c(F)c(F)c1F	none
CNC(=S)N1N=C(c2ccc(C)cc2)CC1c1ccc(Br)cc1 (stereo not given)	NF-kB neuron act 3.43
Nc1ccc(-c2nc3cc(N)ccc3s2)cc1	APP 5'UTR act 186, NF-kB neuron act 5.3

Compound activity from PubChem BioAssay.
